Screening results: PubChem, PCMD
A selection: hits, their analogues and other compounds. The true share with any hit is near 1.1%.
Yeast growth tox: Compounds toxic to wild-type S. cerevisiae growth; growth inhibition, % at 25 µM (by protocol); AID 685; 0.3% of 30,000 active; A595 turbidity, 16 h;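 active = mutant and wild-type yeast strains alike exhibit over 30% growth inhibition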
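System – wild-type and eIF2Bepsilon-R284H mutant S. cerevisiae, screened separately · Measured by – absorbance at 595 nm (turbidity) · Timing – 16 h compound exposure during growth at 30 °C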
eIF2B yeast act: eIF2B (yeast) activity modulation | inhibition, % at 25 µM (by protocol) | S. cerevisiae eIF2B-epsilon R284H, GCN4-lacZ luminescence | 0.91% of 27,000 active | AID 688;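 active = mutant luminescence inhibited past about 50% while wild type luminescence and mutant growth stay under set limits, limit read from the data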
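Material – yeast eIF2B-epsilon R284H mutant carrying GCN4–beta-galactosidase fusion · Medium – YPD yeast growth medium · Compound – one concentration, 25 µM, 0.25% DMSO · Times – 16 h at 30 °C exposure · Signal – Beta-Glo luminescence plus absorbance at 595 nm · Read-out – % inhibition of reporter signal and growth versus controls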
Each line names hits and unclear results; the compound was inactive in the other large screens.

COc1ccc2[nH]c(=O)c(CN(Cc3nnnn3Cc3ccccc3)CC3CCCO3)cc2c1 (stereo unspecified)	none
COC(=O)c1cccc(NC(=O)c2ccc(S(=O)(=O)N3CCN(C)CC3)cc2)c1	eIF2B yeast act 59
O=C(c1ccccc1)N1CCc2ccccc21	none
Cc1ccc2c(c1)N(CC(=O)N1CCCCCC1)C(=O)CO2	none
CN1C(=O)CC2(CC(=O)N(Cc3ccccc3)C2)C1=O (stereo unspecified)	eIF2B yeast act 61.3 (no result: Yeast growth tox)
Cc1cc(NC(=O)c2ccc(NC(=O)CC(C)C)cc2)no1	none
CCOC(=O)c1cc2cc(OC)ccc2[nH]1	none
N#CC(C(=O)OC1CCCCC1)c1nc2ccccc2nc1N1CCOCC1 (stereo unspecified)	eIF2B yeast act 51
COC(=O)C(NC(C)=O)(Nc1nc(C)cs1)C(F)(F)F (stereo unspecified)	none (no result: eIF2B yeast act)
Cc1noc(C)c1CSCC(=O)OCC(=O)NC1CCCCC1	none
O=C(Nc1ccccc1N1CCN(C(=O)c2ccccc2)CC1)c1cc2ccccc2o1	eIF2B yeast act 50
O=C(CN(c1ccc(F)cc1)S(=O)(=O)c1ccc2c(c1)OCCO2)Nc1ccccc1	none
Cc1nn(C)c(C)c1/C=N/O	none
CCOC(=O)C1(CCSC)NC(c2ccco2)C2C(=O)N(C)C(=O)C21 (stereo unspecified)	eIF2B yeast act 72.4
CCC(CC)COC(=O)C(C#N)c1nc2ccccc2nc1N1CCOCC1 (stereo unspecified)	none
Cc1ccc2c(c1)N(CC(=O)NCc1cccnc1)C(=O)CO2	eIF2B yeast act 59
CN(Cc1c(F)cccc1Cl)c1ccc(S(=O)(=O)N2CCOCC2)cn1	eIF2B yeast act 57
CC(C)NC(=O)CSc1nc2ccccc2c(=O)n1CCCOC(C)C	none
COC(=O)C(NC(=O)c1ccco1)(Nc1nc(C)cs1)C(F)(F)F (stereo unspecified)	eIF2B yeast act 52
Clc1cccc(-c2nn3c(COc4ccccc4)nnc3s2)c1	eIF2B yeast act 56
CCOC(=O)C1CCCN(C(=O)c2cc3c(C)nc4ccccc4c3o2)C1 (stereo unspecified)	eIF2B yeast act 65.0
COc1ccc(OC)c(C2=Nn3c(nnc3-c3cccc(OC(C)C)c3)SC2)c1	eIF2B yeast act 60
COc1cc(S(=O)(=O)N(Cc2ccc(C)cc2)Cc2ccco2)ccc1-n1cnnn1	none
COc1ccc2cc3c(N)c(C(=O)N4CCCC4)sc3nc2c1	eIF2B yeast act 54
O=C(NC1CCCCC1)c1ccc(S(=O)(=O)N2CCCC2)cc1	Yeast growth tox 34.5
COC(=O)c1ccccc1NC(=O)C1CCCN(S(=O)(=O)c2ccc(F)cc2)C1 (stereo unspecified)	none (no result: eIF2B yeast act)
CC(C)(C)C(=O)Cn1c(=N)n(Cc2ccccc2Cl)c2ccccc21	none (no result: eIF2B yeast act)
Cc1ccc(S(=O)(=O)Oc2ccc(C(c3c(C)[nH][nH]c3=O)c3c(C)[nH][nH]c3=O)cc2)cc1	none
CC1(C)CC(N(Cc2ccco2)C(=O)Cc2ccccc2)CCO1 (stereo unspecified)	none
COc1ccc(OC)c(NC(=O)Nc2ccc(Cl)cc2)c1	none (no result: eIF2B yeast act)
Cc1ccc2nc(/C(C#N)=C\c3ccc(N4CCOCC4)o3)[nH]c2c1	eIF2B yeast act 64.9 (no result: Yeast growth tox)
Cc1[nH][nH]c(=O)c1C(c1ccc(-c2ccc(Cl)c(Cl)c2)o1)c1c(C)[nH][nH]c1=O	Yeast growth tox 45.8
CC1=C(C#N)c2nc(N)c(C#N)c(C)c2/C1=C\c1ccccc1	Yeast growth tox 53
CN(C)CCN1C(=O)C(O)=C(C(=O)c2cc3ccccc3o2)C1c1ccccn1 (stereo unspecified)	none
CN(CC(=O)Nc1ccccn1)S(=O)(=O)c1ccc(Cl)cc1	none
NC(=O)CSc1nnc(-c2ccc(S(=O)(=O)N3CCOCC3)cc2)n1Cc1ccccc1	none
Cc1nc2cc(-c3cccs3)[nH]n2c(=O)c1C	none
CCCCNC(=O)C1CCCN1C(=O)Nc1ccccc1 (stereo unspecified)	none
Cc1ccc(NC(=O)CSC2=C(C#N)C(c3ccco3)C3=C(CCCC3=O)N2)cc1 (stereo unspecified)	none
COc1ccc(CCN2C(=NC(=O)CCC(=O)O)SC3CS(=O)(=O)CC32)cc1OC (stereo unspecified)	none (no result: eIF2B yeast act)
CCN(CC)CCN(C)Cc1ccc(Br)cc1	none
CCOC(=O)c1cnc2nc(NCc3ccc(OCc4ccccc4)cc3)[nH]n2c1=O	none
CC(=O)Oc1ccc(NC(=O)Cc2ccccc2)cc1	eIF2B yeast act 58.3
O=C(NC1CCCC1)c1ccc(S(=O)(=O)N2CCOCC2)cc1	none (no result: eIF2B yeast act)
COc1cccc(-c2nc(CS(=O)(=O)CC(=O)NCCCOC(C)C)c(C)o2)c1	none
COc1cccc(C(=O)Nc2cccc(C(=O)N3CCOCC3)c2)c1	eIF2B yeast act 59
Cc1cc(C)n(C(=O)c2ccc(NC(=O)CC(C)C)cc2)n1	eIF2B yeast act 50
CC(=O)Nc1ccc(C(=O)NC2CCCC2)cc1	eIF2B yeast act 50.9
CCCOc1ccc(N2C(=O)CC(SC(=NCC)Nc3cccc(F)c3)C2=O)cc1 (stereo unspecified)	eIF2B yeast act 52.7
CCOC(=O)CSc1nc2c(c(=O)[nH]c(=O)n2C)n1C/C=C(/C)Cl	none
CC(=O)Oc1ccc(N2C(=O)C3C(C2=O)C2(C)C=CC3(C)O2)cc1 (stereo unspecified)	Yeast growth tox 61.1
O=c1ccnc(S/C=C/c2ccccc2)[nH]1	eIF2B yeast act 66
CCN(CC)CCNC(=O)Cn1nc(-c2ccccc2)c2ccccc2c1=O	none
Cc1c(Cl)cccc1NC(=O)COc1ccc(S(=O)(=O)N2CCOCC2)cc1	none (no result: eIF2B yeast act)
CCc1ccc(C(=O)c2cncc(Br)c2)cc1	none
